These results are taken from ChEMBL document CHEMBL1133683, “beta-Turned dipeptoids as potent and selective CCK(1) receptor antagonists” (J Med Chem, 2000).

Experiment [1] deals with T1, Cholecystokinin receptor type A (Rattus norvegicus, UniProt P30551).
T1 sequence (P30551 whole entry): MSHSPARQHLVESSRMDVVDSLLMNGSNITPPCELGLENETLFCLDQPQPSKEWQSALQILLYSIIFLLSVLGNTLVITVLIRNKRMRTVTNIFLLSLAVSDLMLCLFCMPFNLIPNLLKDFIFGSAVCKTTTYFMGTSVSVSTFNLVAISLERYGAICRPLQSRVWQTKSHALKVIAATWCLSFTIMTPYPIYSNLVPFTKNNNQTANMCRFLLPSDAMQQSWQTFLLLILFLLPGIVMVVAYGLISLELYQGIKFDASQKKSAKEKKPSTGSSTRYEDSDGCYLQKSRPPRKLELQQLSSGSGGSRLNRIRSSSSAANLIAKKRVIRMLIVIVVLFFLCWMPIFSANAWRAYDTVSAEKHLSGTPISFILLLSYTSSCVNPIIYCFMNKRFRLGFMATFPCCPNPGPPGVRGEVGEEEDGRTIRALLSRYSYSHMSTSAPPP
The experiment is described as follows: In vitro inhibition of [3H]propionyl-CCK-8 binding to rat pancreatic membranes at Cholecystokinin type A receptor. The class given is cell membranes, Membrane. The method in brief: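 Rat pancreas homogenized in Pipes-HCl pH 6.5 with 30 mM MgCl2 and spun twice (50000g, 10 min, 4 °C). Membranes (0.2 mg protein/tube) incubated with 0.5 nM [3H]pCCK-8 in the same buffer plus bacitracin and soybean trypsin inhibitor (0.2 mg/mL each), 120 min at 25 °C. Nonspecific binding defined with 1 μM CCK-8. Seven concentrations in duplicate, ≥3 experiments, mean ± SEM.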

For experiment [2], the target named is T2, Gastrin/cholecystokinin type B receptor (Rattus norvegicus, UniProt P30553).
T2 sequence (P30553 whole entry): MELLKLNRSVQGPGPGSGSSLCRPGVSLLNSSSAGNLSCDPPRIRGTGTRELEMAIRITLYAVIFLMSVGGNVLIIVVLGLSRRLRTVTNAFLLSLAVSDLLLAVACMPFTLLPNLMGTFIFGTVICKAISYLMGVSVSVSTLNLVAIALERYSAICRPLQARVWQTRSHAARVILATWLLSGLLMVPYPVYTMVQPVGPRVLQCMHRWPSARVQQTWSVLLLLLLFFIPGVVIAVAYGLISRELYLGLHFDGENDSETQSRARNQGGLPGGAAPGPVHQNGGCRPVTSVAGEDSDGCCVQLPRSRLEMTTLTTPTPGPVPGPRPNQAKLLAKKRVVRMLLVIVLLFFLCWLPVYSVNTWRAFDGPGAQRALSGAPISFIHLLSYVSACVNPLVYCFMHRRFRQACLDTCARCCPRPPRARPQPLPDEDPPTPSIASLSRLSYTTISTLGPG
The experiment is described as follows: In vitro inhibition of [3H]propionyl-CCK-8 binding to rat cerebral cortex membranes at Cholecystokinin type B receptor. Type of experiment: cell membranes, Membrane. The procedure, abridged:
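Rat cerebral cortex homogenized in 50 mM Tris-HCl pH 7.4 with 5 mM MgCl2 and spun twice (100000g, 35 min, 4 °C). Membranes (0.45 mg protein/tube) incubated with 1 nM [3H]pCCK-8 in the same buffer plus bacitracin 0.2 mg/mL, 60 min at 25 °C. Nonspecific binding defined with 1 μM CCK-8. Seven test concentrations in duplicate, at least three experiments, mean ± SEM.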

Experiment [3] is filed under the species Rattus norvegicus. The experiment is described as follows: Inhibition of CCK-8-stimulated amylase release from pancreatic acinar cells. Type of experiment: functional, cell-based. The method in brief:
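Pancreatic acini prepared by collagenase digestion (70 U/mL, three 10-min incubations at 37 °C under O2). Acini incubated 30 min at 37 °C under pure O2 with agitation. Amylase release was stimulated by 0.1 nM CCK-8 and expressed as percent of acinar amylase released. Percent inhibition was calculated across increasing drug concentrations, and IC50 is given with a range.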

Structures are written as SMILES.

A word on the IC50: it is the midpoint of a concentration-inhibition curve. Low readings indicate inhibition by little substance, high ones a need for much substance. `COC(=O)C[C@H](Cc1ccccc1)NC(=O)[C@H]1Cc2c([nH]c3ccccc23)[C@@H]2C[C@@H](NC(=O)OCc3ccccc3)C(=O)N12`: the IC50 in experiment [1] is over 1 µM; in experiment [2], over 10 µM. As for `O=C(N[C@H]1C[C@@H]2c3[nH]c4ccccc4c3C[C@@H](C(=O)N[C@H](Cc3ccccc3)C(=O)O)N2C1=O)OCc1ccccc1`, the values for the IC50 in experiment [1] and in experiment [2] were 0.0546 µM and over 10 µM, respectively. In the case of `O=C(N[C@H]1C[C@@H]2c3[nH]c4ccccc4c3C[C@@H](C(=O)N[C@@H](Cc3ccccc3)C(=O)O)N2C1=O)OCc1ccccc1`, the results for the 50% inhibitory concentration (IC50) in experiment [3], in experiment [1] and in experiment [2] were 0.006 µM, 0.0047 µM and over 10 µM, respectively. Take `O=C(O)C[C@H](Cc1ccccc1)NC(=O)[C@@H]1Cc2c([nH]c3ccccc23)[C@H]2C[C@H](NC(=O)OCc3ccccc3)C(=O)N21`: the IC50 in experiment [2] is over 10 µM.

For `O=C(O)C[C@H](Cc1ccccc1)NC(=O)[C@H]1Cc2c([nH]c3ccccc23)[C@@H]2C[C@@H](NC(=O)OCc3ccccc3)C(=O)N12`, the 50% inhibitory concentration (IC50) in experiment [1] was 0.0978 µM; in experiment [2], over 10 µM. The corresponding values for `COC(=O)[C@H](Cc1ccccc1)NC(=O)[C@@H]1Cc2c([nH]c3ccccc23)[C@H]2C[C@H](NC(=O)OCc3ccccc3)C(=O)N21` are 0.0475 µM and over 10 µM. For `COC(=O)[C@@H](Cc1ccccc1)NC(=O)[C@@H]1Cc2c([nH]c3ccccc23)[C@H]2C[C@H](NC(=O)OCc3ccccc3)C(=O)N21`, in that order: over 1 µM and over 10 µM. For `O=C(O)C[C@@H](Cc1ccccc1)NC(=O)[C@H]1Cc2c([nH]c3ccccc23)[C@@H]2C[C@@H](NC(=O)OCc3ccccc3)C(=O)N12`, in that order: over 1 µM and over 10 µM. As to `NC(=O)[C@@H](Cc1ccccc1)NC(=O)[C@@H]1Cc2c([nH]c3ccccc23)[C@H]2C[C@H](NC(=O)OCc3ccccc3)C(=O)N21`, the IC50 in experiment [1] is over 1 µM; in experiment [2], over 10 µM.

For the compound `COC(=O)[C@@H](Cc1ccccc1)NC(=O)[C@H]1Cc2c([nH]c3ccccc23)[C@@H]2C[C@@H](NC(=O)OCc3ccccc3)C(=O)N12`, the 50% inhibitory concentration (IC50) in experiment [1] was over 1 µM; in experiment [2], over 10 µM. As for `CN1C(=O)[C@@H](NC(=O)c2cc3ccccc3[nH]2)N=C(c2ccccc2)c2ccccc21` [DEVAZEPIDE], in experiment [3], the concentration for half-maximal inhibition (IC50) was determined as 0.0025 µM. On to `NC(=O)[C@H](Cc1ccccc1)NC(=O)[C@@H]1Cc2c([nH]c3ccccc23)[C@H]2C[C@H](NC(=O)OCc3ccccc3)C(=O)N21`, for which the IC50 in experiment [1] is over 1 µM; in experiment [2], over 10 µM. Turning to `O=C(O)C[C@@H](Cc1ccccc1)NC(=O)[C@@H]1Cc2c([nH]c3ccccc23)[C@H]2C[C@H](NC(=O)OCc3ccccc3)C(=O)N21`, the IC50 in experiment [2] came out at 2.7 µM. That is a single-digit micromolar value. Take `COC(=O)C[C@@H](Cc1ccccc1)NC(=O)[C@H]1Cc2c([nH]c3ccccc23)[C@@H]2C[C@@H](NC(=O)OCc3ccccc3)C(=O)N12`: the half-maximal inhibitory concentration (IC50) in experiment [1] is over 1 µM; in experiment [2], 4.91 µM. For `O=C(N[C@@H]1C[C@H]2c3[nH]c4ccccc4c3C[C@H](C(=O)N[C@H](Cc3ccccc3)C(=O)O)N2C1=O)OCc1ccccc1`, in that order: over 1 µM and 3.72 µM. `COC(=O)[C@H](Cc1ccccc1)NC(=O)[C@H]1Cc2c([nH]c3ccccc23)[C@@H]2C[C@@H](NC(=O)OCc3ccccc3)C(=O)N12`: the values for the IC50 in experiment [1] and in experiment [2] were 0.45 µM and 5.63 µM, respectively.

`O=C(N[C@@H]1C[C@H]2c3[nH]c4ccccc4c3C[C@H](C(=O)N[C@@H](Cc3ccccc3)C(=O)O)N2C1=O)OCc1ccccc1`: the IC50 is 0.0012 µM in experiment [3], 0.00173 µM in experiment [1] and 0.202 µM in experiment [2].
